This note sets out measurements from ChEMBL document CHEMBL4842395, “Design and Synthesis of Oleanolic Acid Trimers to Enhance Inhibition of Influenza Virus Entry” (ACS Med Chem Lett, 2021).

Each structure is given as a SMILES string.

A short description of data set [1]: Cytotoxicity against MDCK cells assessed as reduction in cell viability by CellTiter-Glo assay. The conditions noted are these: dog. Type of data set: cell-based, Canis lupus familiaris. Put shortly: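 Viability of normal, uninfected MDCK cells measured by CellTiter-Glo. Medium containing 1% DMSO was the negative control. CC50 is the concentration that reduces viability by 50%.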
For orientation: Cellular ATP, detected with luciferase, serves as a proxy for viable cell number.

In data set [2] the test system is Influenza A virus. As to the kind of experiment: Antiviral activity against Influenza A virus (A/WSN/1933(H1N1)) infected in MDCK cells assessed as inhibition of virus-induced cytopathic effect at 100 uM measured after 40 hrs incubation by inverted microscpic imaging analysis. Type of data set: functional. Put shortly:
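MDCK cells infected with influenza A/WSN/33 (H1N1), with compounds at 100 μM. Viral CPE judged by direct microscopic observation. DMSO served as the negative control and oseltamivir phosphate as the positive control. Triplicate experiments, with standard deviations.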
A general note: Cytopathic effects are the visible damage that an infection or toxin causes in cultured cells.

The nature of data set [3]: Selectivity ratio of CC50 for MDCK cells to IC50 for Influenza A virus A/WSN/33(H1N1) infected in MDCK cells. Type of data set: toxicity, cell-based. The conditions noted are these: dog, read-out: Ratio CC50/IC50. Put shortly:
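Selectivity index calculated as CC50 (uninfected MDCK cells, CellTiter-Glo) divided by IC50 (inhibition of A/WSN/33 H1N1-induced CPE in MDCK cells).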

Another data set deals with Influenza B virus. As to the kind of experiment: Antiviral activity against Influenza B virus (B/Sichuan/531/2018(Victoria)) infected in cells assessed as reduction in infected cells. Type of data set: functional, organism-based.
Data set [4] concerns Influenza A virus. As to the kind of experiment: Antiviral activity against Influenza A virus (A/Hong Kong/4801/2014 (H3N2)) infected in cells assessed as reduction in infected cells. It is filed as functional, organism-based.
Data set [5] has as its system Influenza A virus. In words: Antiviral activity against Influenza A virus (A/WSN/1933(H1N1)) infected in MDCK cells assessed as s reduction in virus-induced cytopathic effect after 40 hrs incubation by CellTiter-Glo assay. Type of data set: functional, organism-based. Put shortly: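 CPE-based dose–response in MDCK cells infected with A/WSN/33 (H1N1), using the CellTiter-Glo viability read-out. Medium with 1% DMSO was the negative control and oseltamivir phosphate the positive control. IC50 is the concentration giving 50% inhibition of virus-induced CPE. Means of duplicate samples from three independent experiments.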

Data set [6] can be described thus: Selectivity index, ratio of CC50 for MDCK cells to IC50 for antiviral activity against Influenza A virus (A/Hong Kong/4801/2014 (H3N2)). It is filed as toxicity. Particulars: dog, read-out: Ratio CC50/IC50.
Data set [7] is described as follows: Selectivity index, ratio of CC50 for MDCK cells to IC50 for antiviral activity against Influenza A virus (B/Sichuan/531/2018(Victoria)). Type of data set: toxicity. Particulars: dog, read-out: Ratio CC50/IC50.

What is called CC50 is the concentration giving 50% cytotoxicity. The term inhibition denotes the share of the control response that was lost under treatment. Consider `CC1(C)CC[C@]2(C(=O)NCCCCCc3cn(Cc4cc(Cn5cc(CCCCCNC(=O)[C@]67CCC(C)(C)C[C@H]6C6=CC[C@@H]8[C@@]9(C)CC[C@H](O)C(C)(C)[C@@H]9CC[C@@]8(C)[C@]6(C)CC7)nn5)cc(Cn5cc(CCCCCNC(=O)[C@]67CCC(C)(C)C[C@H]6C6=CC[C@@H]8[C@@]9(C)CC[C@H](O)C(C)(C)[C@@H]9CC[C@@]8(C)[C@]6(C)CC7)nn5)c4)nn3)CC[C@]3(C)C(=CC[C@@H]4[C@@]5(C)CC[C@H](O)C(C)(C)[C@@H]5CC[C@]43C)[C@@H]2C1`, for which the CC50 in data set [1] was above 100 µM. Also, in the data set with Influenza A virus [2], the inhibition at 100 µM is above 80%.

What is called IC50 is the concentration at which inhibition is half-maximal. For `CC1(C)CC[C@]2(C(=O)NCCCCCc3cn(CC(CO)(Cn4cc(CCCCCNC(=O)[C@]56CCC(C)(C)C[C@H]5C5=CC[C@@H]7[C@@]8(C)CC[C@H](O)C(C)(C)[C@@H]8CC[C@@]7(C)[C@]5(C)CC6)nn4)Cn4cc(CCCCCNC(=O)[C@]56CCC(C)(C)C[C@H]5C5=CC[C@@H]7[C@@]8(C)CC[C@H](O)C(C)(C)[C@@H]8CC[C@@]7(C)[C@]5(C)CC6)nn4)nn3)CC[C@]3(C)C(=CC[C@@H]4[C@@]5(C)CC[C@H](O)C(C)(C)[C@@H]5CC[C@]43C)[C@@H]2C1`, the selectivity ratio in data set [3] was above 175; in data set [6], above 83.3. The CC50 in data set [1] is above 100 µM. In addition, the IC50 was above 100 µM in the data set with Influenza B virus, 1.2 µM in the data set with Influenza A virus [4] and 0.57 µM in the data set on Influenza A virus [5]. Besides, the inhibition at 100 µM with Influenza A virus [2] was above 80%.

`CC1(C)CC[C@]2(C(=O)NCCCCc3cn(CC(CO)(Cn4cc(CCCCNC(=O)[C@]56CCC(C)(C)C[C@H]5C5=CC[C@@H]7[C@@]8(C)CC[C@H](O)C(C)(C)[C@@H]8CC[C@@]7(C)[C@]5(C)CC6)nn4)Cn4cc(CCCCNC(=O)[C@]56CCC(C)(C)C[C@H]5C5=CC[C@@H]7[C@@]8(C)CC[C@H](O)C(C)(C)[C@@H]8CC[C@@]7(C)[C@]5(C)CC6)nn4)nn3)CC[C@]3(C)C(=CC[C@@H]4[C@@]5(C)CC[C@H](O)C(C)(C)[C@@H]5CC[C@]43C)[C@@H]2C1`: the selectivity ratio in data set [3] was above 3.99. Also, the CC50 in data set [1] was above 100 µM. Also, in the data set on Influenza A virus [5], the IC50 is 25.1 µM. For the same compound, the inhibition at 100 µM in the data set on Influenza A virus [2] was above 80%.

For `CCOC(=O)C1=C[C@@H](OC(CC)CC)[C@H](NC(C)=O)[C@@H](N)C1` [OSELTAMIVIR PHOSPHATE], in data set [3], the selectivity ratio was above 55. Besides, in data set [1], the CC50 is above 100 µM. For the same compound, the IC50 was above 100 µM with Influenza B virus, above 100 µM in the data set with Influenza A virus [4] and 1.82 µM in the data set on Influenza A virus [5]. In addition, in the data set with Influenza A virus [2], the inhibition at 100 µM is above 80%.

Take `CC1(C)CC[C@]2(C(=O)NCCOCCOCCOCCn3cc(OCc4cc(COc5cn(CCOCCOCCOCCNC(=O)[C@]67CCC(C)(C)C[C@H]6C6=CC[C@@H]8[C@@]9(C)CC[C@H](O)C(C)(C)[C@@H]9CC[C@@]8(C)[C@]6(C)CC7)nn5)cc(COc5cn(CCOCCOCCOCCNC(=O)[C@]67CCC(C)(C)C[C@H]6C6=CC[C@@H]8[C@@]9(C)CC[C@H](O)C(C)(C)[C@@H]9CC[C@@]8(C)[C@]6(C)CC7)nn5)c4)nn3)CC[C@]3(C)C(=CC[C@@H]4[C@@]5(C)CC[C@H](O)C(C)(C)[C@@H]5CC[C@]43C)[C@@H]2C1`: the selectivity ratio in data set [3] is above 10.2. Besides, in data set [1], the CC50 is above 100 µM. For the same compound, in the data set with Influenza A virus [5], the IC50 turned out to be 9.84 µM. The inhibition at 100 µM with Influenza A virus [2] was above 80%.

Turning to `CC1(C)CC[C@]2(C(=O)NCCc3cn(Cc4cc(Cn5cc(CCNC(=O)[C@]67CCC(C)(C)C[C@H]6C6=CC[C@@H]8[C@@]9(C)CC[C@H](O)C(C)(C)[C@@H]9CC[C@@]8(C)[C@]6(C)CC7)nn5)cc(Cn5cc(CCNC(=O)[C@]67CCC(C)(C)C[C@H]6C6=CC[C@@H]8[C@@]9(C)CC[C@H](O)C(C)(C)[C@@H]9CC[C@@]8(C)[C@]6(C)CC7)nn5)c4)nn3)CC[C@]3(C)C(=CC[C@@H]4[C@@]5(C)CC[C@H](O)C(C)(C)[C@@H]5CC[C@]43C)[C@@H]2C1`, the selectivity ratio in data set [3] is above 3.17. Further, the 50% cytotoxic concentration (CC50) in data set [1] is above 100 µM. In addition, the IC50 in the data set on Influenza A virus [5] is 31.6 µM. Further, the inhibition at 100 µM in the data set with Influenza A virus [2] is above 80%.

Regarding `CC1(C)CC[C@]2(C(=O)NCCOCCn3cc(OCc4cc(COc5cn(CCOCCNC(=O)[C@]67CCC(C)(C)C[C@H]6C6=CC[C@@H]8[C@@]9(C)CC[C@H](O)C(C)(C)[C@@H]9CC[C@@]8(C)[C@]6(C)CC7)nn5)cc(COc5cn(CCOCCNC(=O)[C@]67CCC(C)(C)C[C@H]6C6=CC[C@@H]8[C@@]9(C)CC[C@H](O)C(C)(C)[C@@H]9CC[C@@]8(C)[C@]6(C)CC7)nn5)c4)nn3)CC[C@]3(C)C(=CC[C@@H]4[C@@]5(C)CC[C@H](O)C(C)(C)[C@@H]5CC[C@]43C)[C@@H]2C1`, in data set [3], the selectivity ratio was above 5.98. The CC50 in data set [1] is above 100 µM. Further, the IC50 in the data set on Influenza A virus [5] worked out at 16.7 µM. Moreover, the inhibition at 100 µM in the data set on Influenza A virus [2] is above 80%.

Regarding `CC1(C)CC[C@]2(C(=O)NCCc3cn(CC(CO)(Cn4cc(CCNC(=O)[C@]56CCC(C)(C)C[C@H]5C5=CC[C@@H]7[C@@]8(C)CC[C@H](O)C(C)(C)[C@@H]8CC[C@@]7(C)[C@]5(C)CC6)nn4)Cn4cc(CCNC(=O)[C@]56CCC(C)(C)C[C@H]5C5=CC[C@@H]7[C@@]8(C)CC[C@H](O)C(C)(C)[C@@H]8CC[C@@]7(C)[C@]5(C)CC6)nn4)nn3)CC[C@]3(C)C(=CC[C@@H]4[C@@]5(C)CC[C@H](O)C(C)(C)[C@@H]5CC[C@]43C)[C@@H]2C1`, the selectivity ratio in data set [3] is above 34.8. Also, in data set [1], the CC50 is above 100 µM. Besides, in the data set on Influenza A virus [5], the IC50 was determined as 2.87 µM. In the data set on Influenza A virus [2], the inhibition at 100 µM was above 80%.

As for `CC1(C)CC[C@]2(C(=O)NCCCc3cn(Cc4cc(Cn5cc(CCCNC(=O)[C@]67CCC(C)(C)C[C@H]6C6=CC[C@@H]8[C@@]9(C)CC[C@H](O)C(C)(C)[C@@H]9CC[C@@]8(C)[C@]6(C)CC7)nn5)cc(Cn5cc(CCCNC(=O)[C@]67CCC(C)(C)C[C@H]6C6=CC[C@@H]8[C@@]9(C)CC[C@H](O)C(C)(C)[C@@H]9CC[C@@]8(C)[C@]6(C)CC7)nn5)c4)nn3)CC[C@]3(C)C(=CC[C@@H]4[C@@]5(C)CC[C@H](O)C(C)(C)[C@@H]5CC[C@]43C)[C@@H]2C1`, the selectivity ratio in data set [3] is above 263; in data set [7], above 3.53; in data set [6] it was above 37.5. In data set [1], the CC50 is above 100 µM. Besides, the IC50 in the data set with Influenza B virus is 28.4 µM; with Influenza A virus [4], 2.67 µM; in the data set with Influenza A virus [5], 0.38 µM. In addition, the inhibition at 100 µM in the data set on Influenza A virus [2] was above 80%.

Consider `CC1(C)CC[C@]2(C(=O)O)CC[C@]3(C)C(=CC[C@@H]4[C@@]5(C)CC[C@H](O)C(C)(C)[C@@H]5CC[C@]43C)[C@@H]2C1` [OLEANOLIC_ACID], for which, in data set [3], the selectivity ratio was above 1.38. Also, in data set [1], the cytotoxic concentration (CC50) is above 100 µM. For the same compound, the IC50 in the data set with Influenza A virus [5] is 72.3 µM. Also, in the data set with Influenza A virus [2], the inhibition at 100 µM is above 80%.

As for `CC1(C)CC[C@]2(C(=O)NCc3cn(CC(CO)(Cn4cc(CNC(=O)[C@]56CCC(C)(C)C[C@H]5C5=CC[C@@H]7[C@@]8(C)CC[C@H](O)C(C)(C)[C@@H]8CC[C@@]7(C)[C@]5(C)CC6)nn4)Cn4cc(CNC(=O)[C@]56CCC(C)(C)C[C@H]5C5=CC[C@@H]7[C@@]8(C)CC[C@H](O)C(C)(C)[C@@H]8CC[C@@]7(C)[C@]5(C)CC6)nn4)nn3)CC[C@]3(C)C(=CC[C@@H]4[C@@]5(C)CC[C@H](O)C(C)(C)[C@@H]5CC[C@]43C)[C@@H]2C1`, the selectivity ratio in data set [3] was above 21.3. Moreover, the CC50 in data set [1] is above 100 µM. Further, in the data set on Influenza A virus [5], the IC50 was determined as 4.69 µM. Moreover, the inhibition at 100 µM with Influenza A virus [2] was above 80%.

In the case of `CC1(C)CC[C@]2(C(=O)NCc3cn(Cc4cc(Cn5cc(CNC(=O)[C@]67CCC(C)(C)C[C@H]6C6=CC[C@@H]8[C@@]9(C)CC[C@H](O)C(C)(C)[C@@H]9CC[C@@]8(C)[C@]6(C)CC7)nn5)cc(Cn5cc(CNC(=O)[C@]67CCC(C)(C)C[C@H]6C6=CC[C@@H]8[C@@]9(C)CC[C@H](O)C(C)(C)[C@@H]9CC[C@@]8(C)[C@]6(C)CC7)nn5)c4)nn3)CC[C@]3(C)C(=CC[C@@H]4[C@@]5(C)CC[C@H](O)C(C)(C)[C@@H]5CC[C@]43C)[C@@H]2C1`, in data set [3], the selectivity ratio was above 14.6. Moreover, the CC50 in data set [1] was above 100 µM. Also, the IC50 with Influenza A virus [5] is 6.86 µM. The inhibition at 100 µM in the data set on Influenza A virus [2] is above 80%.
